Results on 10 compounds are retold here after ChEMBL document CHEMBL1165888, “Synthesis and study of antiproliferative activity of novel thienopyrimidines on glioblastoma cells” (Eur J Med Chem, 2010).

The experiment concerns DBTRG-05MG. The experiment can be described thus: Cytotoxicity against human DBTRG-05MG cells after 72 hrs by MTT assay. In kind it is functional, cell-based. In short, it runs like this: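 DBTRG.05-MG cells were grown in RPMI 1640 with 10% heat-inactivated FCS at 37 °C and 5% CO₂. They were seeded at 6×10^3 per well, cultured 72 h, then exposed 72 h to serial dilutions in DMSO (≤1%, ≤200 μM). Viability was read by MTT (0.5 mg/mL, 37 °C), DMSO-solubilized, A570/630, as % of untreated wells. IC50 came from curves; triplicates, mean ± SD.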

`c1ccc(Nc2ncnc3sc4c(c23)CCCC4)cc1` gave an IC50 of 585 µM.
`COc1ccc(Nc2ncnc3sc4ccccc4c23)cc1` registered an IC50 of 117 µM.
`COc1ccc(Nc2ncnc3sc4c(c23)CCCC4)cc1` showed an IC50 of 152 µM.
In turn, `COc1ccccc1Nc1ncnc2sc3ccccc3c12` returned a half-maximal inhibitory concentration (IC50) of 41.2 µM.
Regarding `c1ccc(Nc2ncnc3sc4ccccc4c23)cc1`, half-maximal inhibition (IC50) was put at 109 µM.
On to `CN(C)c1ncnc2sc3ccccc3c12`, for which inhibition was half-maximal at 138 µM (IC50).
The compound `Cc1ccccc1Nc1ncnc2sc3c(c12)CCCC3` gave a 50% inhibitory concentration (IC50) of 474 µM.
With `CN(C)c1ncnc2sc3c(c12)CCCC3`, the IC50 was 149 µM.
In the case of `Cc1ccccc1Nc1ncnc2sc3ccccc3c12`, it took 61.8 µM to reach half-maximal inhibition (IC50).
`COc1ccccc1Nc1ncnc2sc3c(c12)CCCC3` returned a 50% inhibitory concentration (IC50) of 571 µM.
